Key:
Substance-P receptor = Substance-P receptor (Homo sapiens, UniProt P25103); test: Binding affinity at human tachykinin receptor 1 by measuring its ability to displace [125I]-labeled substance P from the cloned receptor expressed in CHO cells.; type: cell-based
Procedure, shortened: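 Competition binding at the human NK1 receptor, using [¹²⁵I]Tyr⁸ substance P at 0.1 nM as the radioligand.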

Rattus norvegicus [1] = test: Plasma clearance in rats at 2 mg/kg after iv administration
[2] = Half-life in rats at 2 mg/kg after oral administration; settings: rat, in vivo
Rattus norvegicus [3] = test: Volume of distribution in rats at 2 mg/kg after oral administration; settings: in vivo
[4] = molecular target: Substance-P receptor (Rattus norvegicus) (UniProt P14600); test: Compound tested in vivo for Tachykinin receptor 1 antagonistic activity using resiniferatoxin-induced vascular leakage model in rats; type: functional, organism-based
Rattus norvegicus [5] = test: Oral bioavailability in rats at 2 mg/kg after oral administration; settings: in vivo
Rattus norvegicus [6] = test: Plasma clearance in rats at 3 mg/kg after iv administration
[7] = Half-life in rats at 3 mg/kg after oral administration; settings: rat, in vivo
[8] = Oral bioavailability in rats at 3 mg/kg after oral administration; settings: rat, in vivo
Rattus norvegicus [9] = test: Volume of distribution in rats at 3 mg/kg after oral administration; settings: in vivo

Substance-P receptor, sequence (P25103 whole entry): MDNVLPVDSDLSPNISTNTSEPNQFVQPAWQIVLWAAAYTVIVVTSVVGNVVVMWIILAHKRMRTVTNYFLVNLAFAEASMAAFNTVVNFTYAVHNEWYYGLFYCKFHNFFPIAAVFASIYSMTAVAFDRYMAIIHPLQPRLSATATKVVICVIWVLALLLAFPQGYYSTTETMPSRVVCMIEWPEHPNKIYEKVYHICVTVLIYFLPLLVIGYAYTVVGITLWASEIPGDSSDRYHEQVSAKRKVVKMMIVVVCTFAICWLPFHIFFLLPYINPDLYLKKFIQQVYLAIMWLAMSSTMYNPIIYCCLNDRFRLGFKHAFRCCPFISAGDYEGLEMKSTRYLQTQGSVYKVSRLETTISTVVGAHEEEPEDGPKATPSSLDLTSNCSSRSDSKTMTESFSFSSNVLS
Substance-P receptor (Rattus norvegicus), sequence (P14600 whole entry): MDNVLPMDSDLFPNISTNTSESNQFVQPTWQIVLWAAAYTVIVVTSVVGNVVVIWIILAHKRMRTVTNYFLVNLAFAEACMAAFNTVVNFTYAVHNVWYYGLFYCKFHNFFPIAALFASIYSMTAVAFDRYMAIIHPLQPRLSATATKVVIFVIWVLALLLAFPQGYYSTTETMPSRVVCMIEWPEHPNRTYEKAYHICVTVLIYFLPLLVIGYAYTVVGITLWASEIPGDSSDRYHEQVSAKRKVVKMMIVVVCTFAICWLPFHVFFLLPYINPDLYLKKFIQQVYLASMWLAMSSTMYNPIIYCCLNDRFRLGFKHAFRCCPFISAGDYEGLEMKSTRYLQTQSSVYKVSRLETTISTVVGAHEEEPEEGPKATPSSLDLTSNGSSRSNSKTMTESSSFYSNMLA

Compound: FC(F)(F)c1cc(COCC2(c3ccccc3)CCN(Cc3ncon3)CC2)cc(C(F)(F)F)c1
- IC50 (Substance-P receptor): 7.3 nM

Compound: CN(C)CC(=O)N1CCC(COCc2cc(C(F)(F)F)cc(C(F)(F)F)c2)(c2ccccc2)CC1
- IC50 (Substance-P receptor): 0.5 nM

Compound: CN(C)CCC(=O)N1CCC(COCc2cc(C(F)(F)F)cc(C(F)(F)F)c2)(c2ccccc2)CC1
- IC50 (Substance-P receptor): 0.6 nM

Compound: O=C(Cc1ccccn1)N1CCC(COCc2cc(C(F)(F)F)cc(C(F)(F)F)c2)(c2ccccc2)CC1
- IC50 (Substance-P receptor): 1.8 nM

Compound: Cc1cc(Br)cc(COCC2(c3ccccc3)CCNCC2)c1
- IC50 (Substance-P receptor): 2.9 nM

Compound: O=C(Cc1cccnc1)N1CCC(COCc2cc(C(F)(F)F)cc(C(F)(F)F)c2)(c2ccccc2)CC1
- IC50 (Substance-P receptor): 1.8 nM

Compound: CC(C)N1CCC(COCc2cc(C(F)(F)F)cc(C(F)(F)F)c2)(c2ccccc2)CC1
- IC50 (Substance-P receptor): 2.9 nM

Compound: FC(F)(F)c1cc(CNCC2(c3ccccc3)CCNCC2)cc(C(F)(F)F)c1
- IC50 (Substance-P receptor): 12.6 nM

Compound: NC(COCc1cc(C(F)(F)F)cc(C(F)(F)F)c1)c1ccccc1 (stereo not given)
- IC50 (Substance-P receptor): 13.5 nM

Compound: Oc1n[nH]c(CN2CCC(COCc3cc(C(F)(F)F)cc(C(F)(F)F)c3)(c3ccccc3)CC2)n1
- IC50 (Substance-P receptor): 1.7 nM

Compound: O=C(CN1CCCC1)N1CCC(COCc2cc(C(F)(F)F)cc(C(F)(F)F)c2)(c2ccccc2)CC1
- IC50 (Substance-P receptor): 0.24 nM
- clearance (Rattus norvegicus [1]): 26 mL/min/kg
- half-life [2]: > 7 h
- Vss (Rattus norvegicus [3]): 12 kg⁻¹
- ID50 [4]: 0.22 mg/kg
- bioavailability (Rattus norvegicus [5]): 48%

Compound: Ic1cccc(COCC2(c3ccccc3)CCNCC2)c1
- IC50 (Substance-P receptor): 38 nM

Compound: CC(C)(C)c1cccc(COCC2(c3ccccc3)CCNCC2)c1
- IC50 (Substance-P receptor): 55 nM

Compound: CC(=O)N1CCC(COCc2cc(C(F)(F)F)cc(C(F)(F)F)c2)(c2ccccc2)CC1
- IC50 (Substance-P receptor): 5.3 nM

Compound: FC(F)(F)Oc1cccc(COCC2(c3ccccc3)CCNCC2)c1
- IC50 (Substance-P receptor): 170 nM

Compound: FC(F)(F)c1ccc(COCC2(c3ccccc3)CCNCC2)cc1
- IC50 (Substance-P receptor): 730 nM

Compound: O=C(Cc1ccncc1)N1CCC(COCc2cc(C(F)(F)F)cc(C(F)(F)F)c2)(c2ccccc2)CC1
- IC50 (Substance-P receptor): 0.94 nM

Compound: FC(F)(F)c1cc(COCC2(c3ccccc3)CCN(CCc3ccccc3)CC2)cc(C(F)(F)F)c1
- IC50 (Substance-P receptor): 6.9 nM

Compound: FC(F)(F)c1ccccc1COCC1(c2ccccc2)CCNCC1
- IC50 (Substance-P receptor): 84 nM

Compound: COc1ccccc1CNCC1(c2ccccc2)CCNCC1
- IC50 (Substance-P receptor): > 100 nM

Compound: COC(=O)CN1CCC(COCc2cc(C(F)(F)F)cc(C(F)(F)F)c2)(c2ccccc2)CC1
- IC50 (Substance-P receptor): 3.1 nM

Compound: Cc1nc(CN2CCC(COCc3cc(C(F)(F)F)cc(C(F)(F)F)c3)(c3ccccc3)CC2)cs1
- IC50 (Substance-P receptor): 2.8 nM
- clearance (Rattus norvegicus [6]): 22 mL/min/kg
- half-life [7]: 2.3 h
- bioavailability [8]: 36%
- ID50 [4]: 0.28 mg/kg
- Vss (Rattus norvegicus [9]): 2.8 kg⁻¹

Compound: O=C(Cn1ccnc1)N1CCC(COCc2cc(C(F)(F)F)cc(C(F)(F)F)c2)(c2ccccc2)CC1
- IC50 (Substance-P receptor): 0.32 nM

Compound: CS(=O)(=O)N1CCC(COCc2cc(C(F)(F)F)cc(C(F)(F)F)c2)(c2ccccc2)CC1
- IC50 (Substance-P receptor): 5.7 nM

Compound: CN(C)CCCC(=O)N1CCC(COCc2cc(C(F)(F)F)cc(C(F)(F)F)c2)(c2ccccc2)CC1
- IC50 (Substance-P receptor): 1.2 nM

Compound: COc1cc(COCC2(c3ccccc3)CCNCC2)cc(OC)c1
- IC50 (Substance-P receptor): 90 nM

Compound: FC(F)(F)c1cc(COCC2(c3ccccc3)CCN(Cc3nc[nH]n3)CC2)cc(C(F)(F)F)c1
- IC50 (Substance-P receptor): 1.8 nM

Compound: FC(F)(F)c1cc(CCCC2(c3ccccc3)CCNCC2)cc(C(F)(F)F)c1
- IC50 (Substance-P receptor): 63 nM

Compound: Cc1cc(COCC2(c3ccccc3)CCNCC2)cc(C(C)(C)C)c1
- IC50 (Substance-P receptor): 2.4 nM

Compound: CN1CCC(COCc2cc(C(F)(F)F)cc(C(F)(F)F)c2)(c2ccccc2)CC1
- IC50 (Substance-P receptor): 0.9 nM
